Activity calls are given as the source filed them.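 The calls were made as follows, unless noted: active = current rise at least 3 SD above the untreated control mean in each of two repeat wells; inactive = the rest.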

Assay [1] can be described thus: nonspecific flux increase, KCNQ1-free cells – parental CHO cells, counter-screen for KCNQ1 potentiator project (AID 493006;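 active = duplicate-averaged activation above buffer control mean plus 5 SD of those controls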). Particulars: parental CHO-K1 cells, FluxOR thallium flux, at 10 µM; hits give high values. The method in brief:
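Test system: parental CHO-K1 cells, FluxOR dye-loaded / Probe or stimulus: potassium plus thallium depolarizing stimulus, 5x stock 12.5 mM K2SO4, Tl2SO4 / Timing: overnight 37 °C plating, 90 min dye, 20 min dark compound / Measured by: kinetic thallium-flux fluorescence / Read-out: max-minus-min fluorescence over baseline, percent of buffer-to-R-L3 span / Benchmarks: buffer and R-L3 controls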

Assay [2] addresses Potassium voltage-gated channel subfamily KQT member 1 (Homo sapiens) (UniProt P51787). Briefly: enhancement of KCNQ1 channel thallium flux – FluxOR thallium flux, CHO cells, duplicates, confirmation (AID 493007;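 active = potentiation averaged over duplicate wells exceeding buffer-only control mean by more than 3 SD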;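 as to outcome: cells depolarized by a potassium plus thallium sulfate stimulus after compound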;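 as to potentiation: 0% = buffer-only wells and 100% = R-L3 activator control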). To be noted: KCNQ1 cell line, FluxOR thallium flux fluorescence, at 10 µM; hits give high values, % of reference activator effect, buffer zero. The method in brief: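 Assay system: CHO cells carrying KCNQ1 | Controls: Buffer and R-L3 controls | Schedule: FluxOR dye loading 90 min, compound exposure 20 min, room temperature | Read-out: Baseline-normalized fluorescence change, percent of buffer-to-R-L3 range | Replicates: Each compound tested in duplicate | Technique: Kinetic thallium influx fluorescence with FluxOR dye, 10 s baseline, 110 s post-stimulus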

In assay [3] the target is Potassium voltage-gated channel subfamily KQT member 2 (Rattus norvegicus) (UniProt O88943). Briefly: KCNQ2 thallium flux enhancement – KCNQ2-CHO-K1 cells, selectivity assay for KCNQ1 potentiator project (AID 493009;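 active = mean duplicate potentiation above the buffer control mean plus 5 SD of buffer wells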;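 also: assay conditions were tuned for KCNQ1 rather than KCNQ2 modulators; signal is max minus min fluorescence divided by baseline after thallium stimulus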). To be noted: FluxOR thallium flux fluorescence, at 10 µM; hits give high values, scaled: buffer 0, activator control 100.
Potassium voltage-gated channel subfamily KQT member 2 (Rattus norvegicus), sequence (O88943 whole entry, looked up): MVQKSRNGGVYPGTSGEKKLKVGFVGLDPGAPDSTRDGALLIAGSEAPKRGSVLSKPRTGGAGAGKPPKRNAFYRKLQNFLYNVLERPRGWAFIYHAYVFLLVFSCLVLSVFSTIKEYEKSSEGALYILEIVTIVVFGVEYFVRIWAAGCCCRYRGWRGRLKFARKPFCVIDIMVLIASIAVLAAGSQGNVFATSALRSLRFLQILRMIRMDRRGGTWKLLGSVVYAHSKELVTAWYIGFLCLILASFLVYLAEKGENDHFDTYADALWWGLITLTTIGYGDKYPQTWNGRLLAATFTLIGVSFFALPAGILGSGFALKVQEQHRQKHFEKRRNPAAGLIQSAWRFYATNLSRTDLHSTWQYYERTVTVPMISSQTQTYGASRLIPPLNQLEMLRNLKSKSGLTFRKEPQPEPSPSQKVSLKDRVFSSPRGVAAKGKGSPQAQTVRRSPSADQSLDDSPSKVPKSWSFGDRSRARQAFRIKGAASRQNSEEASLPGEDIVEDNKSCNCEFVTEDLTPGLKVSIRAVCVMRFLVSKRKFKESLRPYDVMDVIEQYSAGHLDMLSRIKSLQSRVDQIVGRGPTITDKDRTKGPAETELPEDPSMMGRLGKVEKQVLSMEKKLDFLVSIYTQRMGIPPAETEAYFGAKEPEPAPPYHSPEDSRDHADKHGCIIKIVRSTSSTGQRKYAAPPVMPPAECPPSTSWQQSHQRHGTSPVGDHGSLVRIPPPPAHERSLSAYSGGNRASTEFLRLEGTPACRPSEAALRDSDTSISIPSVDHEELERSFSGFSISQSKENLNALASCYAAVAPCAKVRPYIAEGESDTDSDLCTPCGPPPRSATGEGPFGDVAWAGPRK
Assay [4] has as its target Potassium voltage-gated channel subfamily KQT member 1 (Homo sapiens) (UniProt P51787). Briefly: KCNQ1 activators by electrophysiology – IonWorks patch clamp, KCNQ1-CHO cells, orthogonal assay for KCNQ1 potentiator project, confirmation (AID 493184). To be noted: automated patch clamp current, at 10 µM; hits give high values. The method in brief:
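Material: KCNQ1-expressing CHO cells; doses: 10 µM final, single point; probe or stimulus: voltage step from -90 mV holding to +40 mV, 2,000 ms; signal: automated voltage clamp, amphotericin B perforated patch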

Potassium voltage-gated channel subfamily KQT member 1 (Homo sapiens), sequence (P51787 whole entry, looked up): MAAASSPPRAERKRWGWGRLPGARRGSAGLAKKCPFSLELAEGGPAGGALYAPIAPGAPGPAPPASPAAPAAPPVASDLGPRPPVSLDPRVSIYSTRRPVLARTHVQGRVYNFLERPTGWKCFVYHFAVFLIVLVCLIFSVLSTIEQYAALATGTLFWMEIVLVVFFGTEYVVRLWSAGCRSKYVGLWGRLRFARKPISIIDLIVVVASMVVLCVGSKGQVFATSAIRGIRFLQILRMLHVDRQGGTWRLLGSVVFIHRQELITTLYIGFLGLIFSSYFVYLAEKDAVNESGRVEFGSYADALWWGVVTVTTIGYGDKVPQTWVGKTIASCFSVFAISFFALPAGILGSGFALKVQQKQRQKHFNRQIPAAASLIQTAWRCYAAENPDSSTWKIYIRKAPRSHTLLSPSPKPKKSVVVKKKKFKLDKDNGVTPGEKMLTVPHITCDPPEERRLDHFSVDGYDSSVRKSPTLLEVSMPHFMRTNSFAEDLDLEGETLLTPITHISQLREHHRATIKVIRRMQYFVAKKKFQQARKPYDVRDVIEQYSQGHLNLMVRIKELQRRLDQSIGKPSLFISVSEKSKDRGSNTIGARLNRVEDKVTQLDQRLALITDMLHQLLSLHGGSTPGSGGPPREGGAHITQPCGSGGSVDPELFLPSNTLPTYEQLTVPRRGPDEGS

Regarding `Oc1c(Cl)cc(Cl)cc1/C=N/c1nccs1`, in assay [1], the activation is 174% (active). The result in assay [2], in assay [3] and in assay [4] was inactive.
As to `CC(=O)c1c(C)[nH]c(-c2ccccc2)nc1=S`, the activation in assay [1] was 151% (active). Further, the potentiation was 40% (active) in assay [2] and 178% (active) in assay [3]. Besides, the result in assay [4] was inactive.
On to `Cc1cc(=O)oc2cc(OCC3CC(c4ccccc4Cl)=NO3)ccc12` (stereo not given), for which the activation in assay [1] was 156% (active). In addition, the potentiation in assay [2] is 30.5% (active). In addition, the result in assay [3] and in assay [4] was inactive.
Consider `Fc1cccc2sc(Nc3nnc(-c4ccccc4)o3)nc12`, for which, in assay [1], the activation was 531% (active). For the same compound, the results for the potentiation in assay [2] and in assay [3] were 198% (active) and 481% (active), respectively. For the same compound, the result in assay [4] was inactive.
On to `O=C(NNc1ncc(C(F)(F)F)cc1Cl)c1c(Cl)cccc1Cl`, for which the result in assay [1], in assay [2], in assay [3] and in assay [4] was inactive.
As to `CC(CCc1ccccc1)NC(=S)NC(=O)c1ccco1` (stereo not given), the activation in assay [1] is 214% (active). The potentiation was 69.5% (active) in assay [2] and 251% (active) in assay [3]. Moreover, the result in assay [4] was inactive.
For `COc1cc(/C=N/NC(=O)c2ccoc2C)ccc1OCCN1CCCCC1`, the result in assay [1], in assay [3] and in assay [4] was inactive. In addition, the potentiation in assay [2] is 23.5% (active).
Take `CCc1ccc(/C=C/C(=O)C2C(=O)c3ccccc3C2=O)cc1`: the activation in assay [1] was 284% (active). Besides, the values for the potentiation in assay [2] and in assay [3] were 118% (active) and 297% (active), respectively. Besides, the outcome in assay [4] was inactive.
Take `CC(=O)Nc1cccc(/C(C)=N/NC(=O)c2ccc(Cl)cc2Cl)c1`: the result in assay [1], in assay [2], in assay [3] and in assay [4] was inactive.
With `CCC(C)c1ccccc1NC(=S)NC(=O)c1ccco1` (stereo not given), in assay [1], the activation was 400% (active). The figures for the potentiation in assay [2] and in assay [3] were 114% (active) and 431% (active), respectively. The result in assay [4] was inactive.
In the case of `O=C1NC(=S)S/C1=C\c1ccc2ccccc2c1`, the activation in assay [1] was 234% (active). Besides, the potentiation in assay [2] is 82% (active); in assay [3], 218% (active). In addition, in assay [4], the result was inactive.
Consider `CCOc1ccc(C(=O)C(CCC(CN(C)C)C(=O)c2ccc(OCC)cc2)CN(C)C)cc1` (stereo not given), for which the outcome in assay [1] and in assay [4] was inactive. Moreover, the potentiation was 34.5% (active) in assay [2] and 152% (active) in assay [3].
For the compound `C=CCn1c(-c2cc(-c3ccc(C)cc3)nc3ccccc23)n[nH]c1=S`, the activation in assay [1] is 138% (active). Moreover, the figures for the potentiation in assay [2] and in assay [3] were 108% (active) and 170% (active), respectively. Besides, the outcome in assay [4] was inactive.
On the same counts, the results for `Cc1ccc(-c2nc(N)s[n+]2-c2ccccc2)cc1` are 187% (active), 157% (active), 155% (active) and “inactive”.
Consider `O=Cc1ccccc1OCCCOc1cccc2cccnc12`, for which the outcome in assay [1], in assay [2], in assay [3] and in assay [4] was inactive.
Regarding `O=C(Nc1ccccc1Cl)N1CCN(c2ccccn2)CC1`, the outcome in assay [1], in assay [2], in assay [3] and in assay [4] was inactive.
As for `Cc1ccccc1C(=O)NNC(=O)C(=O)Nc1cccc(Cl)c1C`, the activation in assay [1] is 346% (active). Moreover, the potentiation in assay [2] is 168% (active); in assay [3], 406% (active). Further, the result in assay [4] was inactive.
On the same counts, the results for `Fc1ccc2nc(Nc3nc4c(F)cc(F)cc4s3)sc2c1` are 165% (active), 74% (active), 210% (active) and “inactive”.
Turning to `COc1cc(NS(=O)(=O)c2ccc(NC(=S)NC(=O)c3sc4cc(F)ccc4c3Cl)cc2)nc(OC)n1`, the activation in assay [1] is 144% (active). Moreover, the outcome in assay [2], in assay [3] and in assay [4] was inactive.
Turning to `CC(Sc1n[nH]c(N)n1)C(=O)NC1CCCCC1C` (stereo not given), the activation in assay [1] was 152% (active). Also, the potentiation in assay [2] was 37% (active); in assay [3], 172% (active). Besides, in assay [4], the outcome was inactive.
Turning to `CSc1ccccc1C(=O)NC1CCCc2ccccc21` (stereo not given), the outcome in assay [1], in assay [2], in assay [3] and in assay [4] was inactive.
Regarding `COC(=O)c1c(NS(=O)(=O)c2ccc3ccccc3c2)sc2c1CCCC2`, the activation in assay [1] is 216% (active). Moreover, the potentiation was 60.5% (active) in assay [2] and 232% (active) in assay [3]. For the same compound, the result in assay [4] was inactive.
With `Cc1cc2n(n1)SC(Nc1ccc(F)c(Cl)c1)N2` (stereo not given), the outcome in assay [1], in assay [2], in assay [3] and in assay [4] was inactive.
As to `Cc1cc(/C=C2\C(=N)N3N=C(c4ccco4)SC3=NC2=O)c(C)n1Cc1ccccc1`, the outcome in assay [1], in assay [3] and in assay [4] was inactive. Further, the potentiation in assay [2] was 37% (active).
For the compound `CC(NC(=S)NC(=O)c1ccccc1Br)c1ccccc1` (stereo not given), the result in assay [1] and in assay [4] was inactive. Also, the potentiation was 84% (active) in assay [2] and 184% (active) in assay [3].
Turning to `COC(=O)C1C(c2ccc(OC)c(OC)c2)NC(c2ccc(OC)c(OC)c2)C(C(=O)OC)S1(=O)=O` (stereo not given), the outcome in assay [1], in assay [2], in assay [3] and in assay [4] was inactive.
With `CN(C)CCCNc1nc2sc3c(c2c(=O)n1CCc1ccccc1)CCCCC3`, the outcome in assay [1], in assay [2], in assay [3] and in assay [4] was inactive.
As for `Cc1cc(NC(=O)CSc2cn(CCNC(=O)c3ccc(F)cc3)c3ccccc23)no1`, the result in assay [1], in assay [2], in assay [3] and in assay [4] was inactive.
Turning to `COc1ccc2c(-c3ccccc3)cc(=S)[nH]c2c1`, in assay [1], the activation is 210% (active). Besides, the potentiation in assay [2] was 50.5% (active); in assay [3] it was 231% (active). Besides, the outcome in assay [4] was inactive.
With `CCOC(=O)c1ccccc1N1C(=O)CSC1=S`, the outcome in assay [1], in assay [2], in assay [3] and in assay [4] was inactive.

The record behind these values is PubChem BioAssay.
